ChEMBL document CHEMBL1806466, “2-Amino-4-methyl-5-phenylethyl substituted-7-N-benzyl-pyrrolo[2,3-d]pyrimidines as novel antitumor antimitotic agents that also reverse tumor resistance” (Bioorg Med Chem, 2011)
The source made the active and inactive calls. The calls are words filed in the database; no cut-off is given here.

How the values were obtained:
SNB-75 = assay: Antitumor activity against human SNB75 cells after 48 hrs by sulforhodamine B assay; format: functional; conditions: SNB-75, 48 h
Method in brief: (§1)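 NCI-60 screen, adherent lines: grown in RPMI 1640 with 5% FBS and 2 mM L-glutamine. Seeded at 5,000–40,000 cells/well by doubling time and preincubated 24 h at 37 °C, 5% CO2, with time-zero plates TCA-fixed. Five concentrations (10-fold or half-log) given for 48 h. Fixed with cold TCA (10% final), then SRB-stained and read at A515. GI50 is 50% reduction of net protein increase versus control.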

CAKI-1 = assay: Antitumor activity against human Caki1 cells after 48 hrs by sulforhodamine B assay; format: functional; conditions: CAKI-1, 48 h; method in brief: as §1
Hs-578T = assay: Antitumor activity against human Hs578T cells after 48 hrs by sulforhodamine B assay; format: functional; method in brief: as §1
MOLT-4 = assay: Antitumor activity against human MOLT4 cells after 48 hrs by sulforhodamine B assay; format: functional; conditions: MOLT-4, 48 h
Method in brief: (§2)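 NCI-60 screen, suspension lines: grown in RPMI 1640 with 5% FBS and 2 mM L-glutamine. Seeded at 5,000–40,000 cells/well and preincubated 24 h at 37 °C, 5% CO2, with time-zero plates fixed. Five concentrations (10-fold or half-log) given for 48 h. Settled cells fixed with 80% TCA (16% final), then SRB-stained and read at 515 nm. GI50 is from the net growth relative to time zero and control.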

NCI-H23 = assay: Antitumor activity against human NCI-H23 cells after 48 hrs by sulforhodamine B assay; format: functional; conditions: NCI-H23, 48 h; method in brief: as §1
SK-MEL-2 = assay: Antitumor activity against human SK-MEL-2 cells after 48 hrs by sulforhodamine B assay; format: functional; conditions: SK-MEL-2, 48 h; method in brief: as §1
HOP-92 = assay: Antitumor activity against human HOP92 cells after 48 hrs by sulforhodamine B assay; format: functional; conditions: HOP-92, 48 h; method in brief: as §1
UO-31 = assay: Antitumor activity against human UO31 cells after 48 hrs by sulforhodamine B assay; format: functional; conditions: UO-31, 48 h
Method in brief: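 NCI-60 panel lines grown in RPMI 1640 with 5% FBS and 2 mM L-glutamine. Cells plated at 5,000–40,000/well by doubling time, given 24 h before drug, then exposed to five concentrations for 48 h at 37 °C. Time-zero plates fixed with TCA. Cells fixed with TCA, stained with 0.4% SRB, read at 515 nm. GI50 = 50% reduction in net protein increase versus control.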

K562 = assay: Antitumor activity against human K562 cells after 48 hrs by sulforhodamine B assay; format: functional; conditions: K562, 48 h; method in brief: as §2
A549 = assay: Antitumor activity against human A549 cells after 48 hrs by sulforhodamine B assay; format: functional; conditions: A549, 48 h; method in brief: as §1
HCT-116 = assay: Antitumor activity against human HCT116 cells after 48 hrs by sulforhodamine B assay; format: functional; conditions: HCT-116, 48 h; method in brief: as §1
HT-29 = assay: Antitumor activity against human HT-29 cells after 48 hrs by sulforhodamine B assay; format: functional; conditions: HT-29, 48 h; method in brief: as §1
ACHN = assay: Antitumor activity against human ACHN cells after 48 hrs by sulforhodamine B assay; format: functional; method in brief: as §1
OVCAR-5 = assay: Antitumor activity against human OVCAR5 cells after 48 hrs by sulforhodamine B assay; format: functional; conditions: OVCAR-5, 48 h; method in brief: as §1
PC-3 = assay: Antitumor activity against human PC3 cells after 48 hrs by sulforhodamine B assay; format: functional; conditions: PC-3, 48 h; method in brief: as §1
[1] = Cytotoxic activity against drug-resistant […]-deficient human NCI/ADR cells expressing Pgp after 48 hrs by sulforhodamine B assay; format: functional, cell-based; conditions: NCI/ADR-RES
Method in brief: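 Cells plated at ~15% confluency and allowed 24 h to attach, then exposed to varying test concentrations for 48 h. Survival by SRB binding, reported as % decrease in binding versus ethanol solvent controls, mean of three wells. For NCI/ADR, exposure with 0 or 50 nM vinblastine; for MCF-7/VP, with 0 or 1 nM vincristine.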

RPMI-8226 = assay: Antitumor activity against human RPMI8226 cells after 48 hrs by sulforhodamine B assay; format: functional; conditions: RPMI-8226, 48 h; method in brief: as §2
HCT-15 = assay: Antitumor activity against human HCT15 cells after 48 hrs by sulforhodamine B assay; format: functional; conditions: HCT-15, 48 h; method in brief: as §1
NCI-H322M = assay: Antitumor activity against human NCI-H322M cells after 48 hrs by sulforhodamine B assay; format: functional; method in brief: as §1
SF-539 = assay: Antitumor activity against human SF539 cells after 48 hrs by sulforhodamine B assay; format: functional; conditions: SF-539, 48 h; method in brief: as §1
HCC 2998 = assay: Antitumor activity against human HCC2998 cells after 48 hrs by sulforhodamine B assay; format: functional; conditions: HCC 2998, 48 h; method in brief: as §1
KM12 = assay: Antitumor activity against human KM12 cells after 48 hrs by sulforhodamine B assay; format: functional; conditions: KM12, 48 h; method in brief: as §1
DU-145 = assay: Antitumor activity against human DU145 cells after 48 hrs by sulforhodamine B assay; format: functional; conditions: DU-145, 48 h; method in brief: as §1
NCI/ADR-RES = assay: Antitumor activity against human NCI/ADR-RES cells after 48 hrs by sulforhodamine B assay; format: functional; method in brief: as §1
MDA-MB-468 = assay: Antitumor activity against human MDA-MB-468 cells after 48 hrs by sulforhodamine B assay; format: functional; conditions: MDA-MB-468, 48 h; method in brief: as §1
EKVX = assay: Antitumor activity against human EKVX cells after 48 hrs by sulforhodamine B assay; format: functional; method in brief: as §1
[2] = target: Multidrug resistance-associated protein 1 (Homo sapiens, UniProt P33527); assay: Reversal of MRP1-mediated multidrug resistance in human MCF7/VP cells assessed as enhancement of cytotoxicity of vincristine after 48 hrs by sulforhodamine B assay; format: cell-based
Multidrug resistance-associated protein 1, sequence (P33527 whole entry): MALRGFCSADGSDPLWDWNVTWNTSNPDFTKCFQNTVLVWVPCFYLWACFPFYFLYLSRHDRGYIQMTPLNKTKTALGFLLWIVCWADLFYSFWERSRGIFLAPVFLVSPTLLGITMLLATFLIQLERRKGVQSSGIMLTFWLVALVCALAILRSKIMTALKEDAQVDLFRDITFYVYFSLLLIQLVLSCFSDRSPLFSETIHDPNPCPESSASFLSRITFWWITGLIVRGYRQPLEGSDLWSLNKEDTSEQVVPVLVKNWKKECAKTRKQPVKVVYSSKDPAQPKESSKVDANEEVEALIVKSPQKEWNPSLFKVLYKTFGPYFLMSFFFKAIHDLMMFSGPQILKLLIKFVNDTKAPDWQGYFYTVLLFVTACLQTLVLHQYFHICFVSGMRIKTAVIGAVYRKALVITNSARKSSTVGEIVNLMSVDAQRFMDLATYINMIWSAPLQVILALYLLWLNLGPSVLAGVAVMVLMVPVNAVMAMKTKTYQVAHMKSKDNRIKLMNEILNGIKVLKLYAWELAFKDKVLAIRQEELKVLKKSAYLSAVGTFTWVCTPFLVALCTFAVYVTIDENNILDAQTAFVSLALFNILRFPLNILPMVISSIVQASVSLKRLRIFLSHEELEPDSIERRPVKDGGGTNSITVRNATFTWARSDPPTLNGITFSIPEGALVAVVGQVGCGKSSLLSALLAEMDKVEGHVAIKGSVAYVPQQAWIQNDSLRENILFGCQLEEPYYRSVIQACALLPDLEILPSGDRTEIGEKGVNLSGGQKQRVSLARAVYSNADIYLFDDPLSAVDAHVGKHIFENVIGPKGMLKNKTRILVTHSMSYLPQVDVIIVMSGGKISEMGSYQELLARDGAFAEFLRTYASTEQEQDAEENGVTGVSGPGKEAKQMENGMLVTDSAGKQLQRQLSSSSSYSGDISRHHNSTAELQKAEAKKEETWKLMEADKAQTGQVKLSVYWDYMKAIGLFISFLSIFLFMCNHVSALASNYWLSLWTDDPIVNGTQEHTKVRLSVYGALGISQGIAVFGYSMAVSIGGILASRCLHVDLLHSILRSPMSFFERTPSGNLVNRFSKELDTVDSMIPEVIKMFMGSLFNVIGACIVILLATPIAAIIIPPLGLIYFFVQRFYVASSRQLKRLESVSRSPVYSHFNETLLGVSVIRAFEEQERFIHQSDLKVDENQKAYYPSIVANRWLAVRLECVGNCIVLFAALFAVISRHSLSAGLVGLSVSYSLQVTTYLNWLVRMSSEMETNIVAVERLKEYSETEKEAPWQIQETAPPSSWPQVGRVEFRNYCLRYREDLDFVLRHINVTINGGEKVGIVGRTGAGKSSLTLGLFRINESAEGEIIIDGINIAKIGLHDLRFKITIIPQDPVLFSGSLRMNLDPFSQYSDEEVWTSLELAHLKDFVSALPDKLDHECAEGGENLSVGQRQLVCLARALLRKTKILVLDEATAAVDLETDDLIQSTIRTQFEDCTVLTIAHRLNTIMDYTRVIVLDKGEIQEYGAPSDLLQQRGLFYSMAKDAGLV
Method in brief: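 MCF-7/VP cells plated at ~15% confluency and allowed 24 h to attach. […] Survival by SRB binding. MRP1 Antagonism Score = % survival without vincristine / % survival with vincristine.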

SK-MEL-28 = assay: Antitumor activity against human SK-MEL-28 cells after 48 hrs by sulforhodamine B assay; format: functional; conditions: SK-MEL-28, 48 h; method in brief: as §1
OVCAR-3 = assay: Antitumor activity against human OVCAR3 cells after 48 hrs by sulforhodamine B assay; format: functional; conditions: OVCAR-3, 48 h; method in brief: as §1
SK-MEL-5 = assay: Antitumor activity against human SK-MEL-5 cells after 48 hrs by sulforhodamine B assay; format: functional; conditions: SK-MEL-5, 48 h; method in brief: as §1
OVCAR-8 = assay: Antitumor activity against human OVCAR8 cells after 48 hrs by sulforhodamine B assay; format: functional; conditions: OVCAR-8, 48 h; method in brief: as §1
MCF7 = assay: Antitumor activity against human MCF7 cells after 48 hrs by sulforhodamine B assay; format: functional; conditions: MCF7, 48 h; method in brief: as §1
NCI-H460 = assay: Antitumor activity against human NCI-H460 cells after 48 hrs by sulforhodamine B assay; format: functional; conditions: NCI-H460, 48 h; method in brief: as §1
NCI/ADR = assay: Reversal of Pgp-mediated multidrug resistance in human NCI/ADR cells assessed as enhancement of cytotoxicity of vinblastine after 48 hrs by sulforhodamine B assay; format: cell-based
Method in brief: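 NCI/ADR cells plated at ~15% confluency and allowed 24 h to attach. […] Survival by SRB binding, each value the mean of three wells, with ethanol solvent controls. Pgp Antagonism Score = % survival without vinblastine / % survival with vinblastine.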

A498 = assay: Antitumor activity against human A498 cells after 48 hrs by sulforhodamine B assay; format: functional; conditions: A498, 48 h; method in brief: as §1

Structure (SMILES): COc1cc(CCc2cn(Cc3ccccc3)c3nc(N)nc(C)c23)c(OC)c(OC)c1OC
- GI50 (SNB-75): 2.25 µM
- GI50 (CAKI-1): 2.5 µM
- GI50 (Hs-578T): 2.46 µM
- GI50 (MOLT-4): 3.96 µM
- GI50 (NCI-H23): 3.61 µM
- GI50 (SK-MEL-2): 5.09 µM
- GI50 (HOP-92): 1.39 µM
- GI50 (UO-31): 5.37 µM
- GI50 (K562): 2.48 µM
- GI50 (A549): 5.33 µM
- GI50 (HCT-116): 3.68 µM
- GI50 (HT-29): 3.6 µM
- GI50 (ACHN): 9.36 µM
- GI50 (OVCAR-5): 11.9 µM
- GI50 (PC-3): 3.08 µM
- IC50 [1]: 7 µM
- GI50 (RPMI-8226): 1.69 µM
- GI50 (HCT-15): 3.2 µM
- GI50 (NCI-H322M): 6.92 µM
- GI50 (SF-539): 1.86 µM
- GI50 (HCC 2998): 5.89 µM
- GI50 (KM12): 3.33 µM
- GI50 (DU-145): 2.5 µM
- GI50 (NCI/ADR-RES): 2.02 µM
- GI50 (MDA-MB-468): 2.82 µM
- GI50 (EKVX): 7.73 µM
- Activity [2]: Not Active
- GI50 (SK-MEL-28): 4.05 µM
- GI50 (OVCAR-3): 1.2 µM
- GI50 (SK-MEL-5): 1.46 µM
- GI50 (OVCAR-8): 4.71 µM
- GI50 (MCF7): 1.05 µM
- GI50 (NCI-H460): 2.81 µM
- Activity (NCI/ADR): Active
- GI50 (A498): 2.25 µM
